From ChEMBL document CHEMBL1153046, “Synthesis and antitumor activity of substituted triazolo[4,3-a]pyrimidin-6-sulfonamide with an incorporated thiazolidinone moiety” (2009)

Tests used:
Assay type in all cases: functional
SF-295 = experiment: Growth inhibition of human SF295 cells after 48 hrs by sulforhodamine B assay; conditions: SF-295, 48 h
In short: (§1)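 NCI 60-cell-line panel. Cells are grown in RPMI1640 with 5% fetal calf serum and 2 mM L-glutamine, seeded at a density set by growth characteristics, and preincubated 24 h. Compound is tested at a minimum of five concentrations at 10-fold dilution, with 48 h continuous exposure. Viability is read by sulforhodamine B protein assay. GI50, TGI and LC50 come from dose-response curves.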

HT-29 = experiment: Growth inhibition of human HT-29 cells after 48 hrs by sulforhodamine B assay; conditions: HT-29, 48 h; in short: as §1
MDA-MB-231 = experiment: Growth inhibition of human MDA-MB-231 cells after 48 hrs by sulforhodamine B assay; conditions: MDA-MB-231, 48 h; in short: as §1
NCI-H23 = experiment: Growth inhibition of human NCI-H23 cells after 48 hrs by sulforhodamine B assay; conditions: NCI-H23, 48 h; in short: as §1
SW-620 = experiment: Growth inhibition of human SW620 cells after 48 hrs by sulforhodamine B assay; conditions: SW-620, 48 h
In short: (§2)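 NCI 60-cell-line panel (nine cancer types), with cells grown in RPMI1640 plus 5% fetal calf serum and 2 mM L-glutamine. Cells are seeded at a density that depends on the line and preincubated 24 h. Compounds are then applied at a minimum of five 10-fold dilutions over a 5-log range with 48 h continuous exposure. Viability is read by SRB protein assay, and GI50 is derived from dose-response curves in units of 10^-5 M.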

OVCAR-3 = experiment: Growth inhibition of human OVCAR-3 cells after 48 hrs by sulforhodamine B assay; conditions: OVCAR-3, 48 h; in short: as §1
NCI-H522 = experiment: Growth inhibition of human NCI-H522 cells after 48 hrs by sulforhodamine B assay; conditions: NCI-H522, 48 h; in short: as §1
LOX IMVI = experiment: Growth inhibition of human LOXIMVI cells after 48 hrs by sulforhodamine B assay; in short: as §1
786-0 = experiment: Growth inhibition of human 786-0 cells after 48 hrs by sulforhodamine B assay; conditions: 786-0, 48 h; in short: as §1
NCI-H460 [1] = experiment: Growth inhibition of human NCI-H460 cells after 48 hrs by sulforhodamine B assay; conditions: NCI-H460, 48 h; in short: as §1
UO-31 = experiment: Growth inhibition of human UO31 cells after 48 hrs by sulforhodamine B assay; conditions: UO-31, 48 h; in short: as §2
KM12 = experiment: Growth inhibition of human KM12 cells after 48 hrs by sulforhodamine B assay; conditions: KM12, 48 h; in short: as §1
CCRF-CEM = experiment: Growth inhibition of human CCRF-CEM cells after 48 hrs by sulforhodamine B assay; in short: as §1
UACC-257 = experiment: Growth inhibition of human UACC257 cells after 48 hrs by sulforhodamine B assay; conditions: UACC-257, 48 h; in short: as §2
NCI-H226 = experiment: Growth inhibition of human NCI-H226 cells after 48 hrs by sulforhodamine B assay; conditions: NCI-H226, 48 h; in short: as §1
[2] = Growth inhibition of human […] cells after 48 hrs by sulforhodamine B assay; in short: as §1
MOLT-4 = experiment: Growth inhibition of human MOLT4 cells after 48 hrs by sulforhodamine B assay; conditions: MOLT-4, 48 h; in short: as §1
OVCAR-8 = experiment: Growth inhibition of human OVCAR8 cells after 48 hrs by sulforhodamine B assay; conditions: OVCAR-8, 48 h; in short: as §1
[3] = Growth inhibition of human Hs 578T cells after 48 hrs by sulforhodamine B assay; in short: as §1
SK-MEL-5 = experiment: Growth inhibition of human SK-MEL-5 cells after 48 hrs by sulforhodamine B assay; conditions: SK-MEL-5, 48 h; in short: as §1
HCC 2998 = experiment: Growth inhibition of human HCC2998 cells after 48 hrs by sulforhodamine B assay; conditions: HCC 2998, 48 h; in short: as §1
HCT-15 = experiment: Growth inhibition of human HCT15 cells after 48 hrs by sulforhodamine B assay; conditions: HCT-15, 48 h; in short: as §1
U-251 = experiment: Growth inhibition of human U251 cells after 48 hrs by sulforhodamine B assay; conditions: U-251, 48 h; in short: as §2
NCI-H460 [4] = experiment: Antiproliferative activity against human NCI-H460 cells assessed as cell growth at 100 uM after 48 hrs by alamar blue assay; conditions: NCI-H460, 48 h, read-out: Activity
In short: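 NCI three-cell-line primary screen. Cells are seeded and preincubated in microtiter plates. Compound is added at a single 10^-4 M concentration and cultures are incubated 48 h. The end-point is read with alamar blue. Results are given as percent growth relative to untreated control cells.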

CAKI-1 = experiment: Growth inhibition of human Caki1 cells after 48 hrs by sulforhodamine B assay; conditions: CAKI-1, 48 h; in short: as §1
UACC-62 = experiment: Growth inhibition of human UACC62 cells after 48 hrs by sulforhodamine B assay; conditions: UACC-62, 48 h; in short: as §2
MCF7 = experiment: Growth inhibition of human MCF7 cells after 48 hrs by sulforhodamine B assay; conditions: MCF7, 48 h; in short: as §1
K562 = experiment: Growth inhibition of human K562 cells after 48 hrs by sulforhodamine B assay; conditions: K562, 48 h; in short: as §1
SK-MEL-28 = experiment: Growth inhibition of human SK-MEL-28 cells after 48 hrs by sulforhodamine B assay; conditions: SK-MEL-28, 48 h; in short: as §1
HOP-62 = experiment: Growth inhibition of human HOP62 cells after 48 hrs by sulforhodamine B assay; conditions: HOP-62, 48 h; in short: as §1
SR = experiment: Growth inhibition of human SR cells after 48 hrs by sulforhodamine B assay; in short: as §2
[5] = read-out: LC50 (the source's name)

COc1ccc(/C=N/c2nc3[nH]nc(C)n3c(=O)c2S(=O)(=O)NN2C(=O)C(CN3CCN(C)CC3)SC2c2cccs2)cc1 (stereo unspecified)
GI50 (SF-295): 1.02 µM
LC50 (concentration killing 50% of cells) (SF-295): > 100 µM
TGI (SF-295): > 100 µM
GI50 (HT-29): 1.96 µM
GI50 (MDA-MB-231): 3.25 µM
LC50 (50% lethal concentration) (MDA-MB-231): > 100 µM
TGI (MDA-MB-231): 42.2 µM
GI50 (NCI-H23): 1.16 µM
TGI (NCI-H23): 9.11 µM
GI50 (SW-620): 1.38 µM
GI50 (OVCAR-3): 0.88 µM
LC50 (concentration killing 50% of cells) (OVCAR-3): > 100 µM
TGI (OVCAR-3): > 100 µM
GI50 (NCI-H522): 2.63 µM
TGI (NCI-H522): 13.3 µM
GI50 (LOX IMVI): 2.16 µM
TGI (LOX IMVI): > 100 µM
GI50 (786-0): 3.93 µM
TGI (786-0): > 100 µM
CC50 (786-0; [5]): > 100 µM
GI50 (NCI-H460 [1]): 8.2 µM
TGI (NCI-H460 [1]): > 100 µM
GI50 (UO-31): 5.36 µM
LC50 (UO-31): > 100 µM
TGI (UO-31): > 100 µM
GI50 (KM12): 3.02 µM
GI50 (CCRF-CEM): 3.52 µM
TGI (CCRF-CEM): 16.1 µM
GI50 (UACC-257): 2.52 µM
LC50 (UACC-257): > 100 µM
TGI (UACC-257): > 100 µM
GI50 (NCI-H226): 11.8 µM
LC50 (concentration killing 50% of cells) (NCI-H226): > 100 µM
TGI (NCI-H226): > 100 µM
GI50 [2]: 2.56 µM
TGI [2]: 8.21 µM
CC50 [2, 5]: > 100 µM
GI50 (MOLT-4): 2.88 µM
TGI (MOLT-4): 18.3 µM
CC50 (MOLT-4; [5]): > 100 µM
GI50 (OVCAR-8): 3.53 µM
TGI (OVCAR-8): 40.5 µM
GI50 [3]: 3.05 µM
LC50 (concentration killing 50% of cells) [3]: > 100 µM
TGI [3]: > 100 µM
GI50 (SK-MEL-5): 0.72 µM
TGI (SK-MEL-5): 7.11 µM
CC50 (SK-MEL-5; [5]): > 100 µM
GI50 (HCC 2998): 1.34 µM
LC50 (HCC 2998): > 100 µM
TGI (HCC 2998): 16.8 µM
GI50 (HCT-15): 0.65 µM
TGI (HCT-15): > 100 µM
GI50 (U-251): 2.51 µM
LC50 (U-251): > 100 µM
TGI (U-251): > 100 µM
growth at 100 µM (NCI-H460 [4]): 24%
GI50 (CAKI-1): 1.29 µM
LC50 (50% lethal concentration) (CAKI-1): > 100 µM
TGI (CAKI-1): > 100 µM
GI50 (UACC-62): 1.47 µM
TGI (UACC-62): > 100 µM
CC50 (UACC-62; [5]): > 100 µM
GI50 (MCF7): 5.8 µM
TGI (MCF7): > 100 µM
GI50 (K562): 2.87 µM
LC50 (K562): 68.2 µM
TGI (K562): 6.75 µM
GI50 (SK-MEL-28): 16.4 µM
TGI (SK-MEL-28): > 100 µM
GI50 (HOP-62): 1.7 µM
LC50 (HOP-62): > 100 µM
TGI (HOP-62): > 100 µM
GI50 (SR): 0.79 µM
LC50 (concentration killing 50% of cells) (SR): 13.1 µM
TGI (SR): 3.03 µM
